Reference: ChEMBL document CHEMBL3632592, “Identification of Highly Promising Antioxidants/Neuroprotectants Based on Nucleoside 5'-Phosphorothioate Scaffold. Synthesis, Activity, and Mechanisms of Action” (J Med Chem, 2015)
Calls of active or inactive are those of the source. No cut-off for these calls is given here.

How the values were obtained:
PC-12 [1] = test system: PC-12
P2Y purinoceptor 1 = P2Y purinoceptor 1 (Homo sapiens, UniProt P47900); experiment: Agonist activity at GFP-tagged human P2Y1R transfected in human 1321N1 cells assessed as increase in intracellular Ca2+ level by fura 2/AM probe-based fluorescence assay; assay type: functional, cell-based
P2Y purinoceptor 11 = target: T1, P2Y purinoceptor 11 (Homo sapiens, UniProt Q96G91); experiment: Agonist activity at GFP-tagged human P2Y11R transfected in human 1321N1 cells assessed as increase in intracellular Ca2+ level by fura 2/AM probe-based fluorescence assay; assay type: functional, cell-based
T1 sequence (Q96G91 whole entry): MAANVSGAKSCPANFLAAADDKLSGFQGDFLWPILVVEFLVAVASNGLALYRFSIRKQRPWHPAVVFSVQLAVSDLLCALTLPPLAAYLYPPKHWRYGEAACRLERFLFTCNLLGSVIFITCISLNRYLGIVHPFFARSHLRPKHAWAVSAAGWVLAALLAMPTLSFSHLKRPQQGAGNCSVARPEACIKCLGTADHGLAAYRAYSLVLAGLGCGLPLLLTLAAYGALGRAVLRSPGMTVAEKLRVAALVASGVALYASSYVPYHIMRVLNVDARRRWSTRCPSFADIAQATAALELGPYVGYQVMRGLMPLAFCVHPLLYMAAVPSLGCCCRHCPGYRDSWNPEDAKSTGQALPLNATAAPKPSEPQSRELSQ

[2] = Antioxidant activity assessed as ABTS radical scavenging activity after 7 mins; assay type: physicochemical
Outline: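 ABTS radical cation made from 7 mM ABTS with 2.45 mM persulfate (final), kept in the dark at room temperature 12–16 h. It was then diluted in water pH 7.4 to A734 0.80 and mixed with compound or Trolox standard (final 0–60 µM). A734 was read at 7 min. Percent inhibition plotted against concentration; at least three runs, in triplicate.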

[3] = Antioxidant activity assessed as inhibition of Fe2+-induced DMPO-OH adduct formation from H2O2 preincubated for 30 secs followed by DMPO/H2O2 addition measured after 150 secs by ESR analysis; assay type: physicochemical
Outline: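 Fenton/ESR spin trapping: 1 mM ammonium iron(II) sulfate was added to 5–500 µM compound, then Tris buffer pH 7.4 (final pH 7.2–7.4). After 30 s, 100 mM DMPO and 100 mM H2O2 were added (stock concentrations). The ESR spectrum was recorded 150 s after H2O2, at room temperature. DMPO-OH adduct expressed as % of control containing FeSO4, H2O2 and DMPO only.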

[4] = Metal chelating activity assessed as inhibition of Fe2+-ferrozine complex formation after 10 mins; assay type: physicochemical
Outline: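 Competitive ferrozine assay. FeSO4 (final 10 µM) and ferrozine (final 20 µM) are mixed with nucleotide in DDW at final 25–200 µM and agitated 10 min at room temperature. Absorbance of the Fe(II)-ferrozine complex is read at 562 nm with and without compound, and inhibition of complex formation is calculated. Three experiments, mean ± S.D.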

PC-12 [5] = experiment: cells; conditions: Rattus norvegicus, PC-12, 1 h
Cerebral cortex neuron [6] = experiment: Neuroprotective activity against Fe2+-induced morphological changes in rat primary cortical neurons at 0.2 to 100 uM after 24 hrs by light microscopic analysis; assay type: functional, cell-based
Outline: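 Primary rat cortical neurons were exposed to 3 µM FeSO4 for 24 h, with compound at 0.2, 5 and 100 µM. Morphology (cell number, extensions, cytoskeleton) was examined by light microscopy at 100×.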

PC-12 [7] = experiment: Antioxidant activity in rat PC12 cells assessed as inhibition of Fe2+-induced reactive oxygen species formation at 0.01 to 25 uM after 1 hr by DCFH-DA dye-based fluorometric analysis in presence of P2Y12R antagonist 2-MeS-AMP; assay type: functional, cell-based
Outline: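 PC12 cells (DMEM, seeded 24 h) were preincubated 20 min with 50 µM P2Y12 antagonist 2-MeS-AMP. They were then loaded with DCFH-DA, given test compound at 0.01–25 µM, and oxidised with FeSO4 (final 0.16 µM). DCF fluorescence 485/530 nm over 1 h at 37 °C. ROS inhibition compared with no-antagonist control; three independent experiments in triplicate.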

NTERA2 = experiment: Antioxidant activity in human NTERA2 cells assessed as inhibition of Fe2+-induced reactive oxygen species formation at 0.01 to 25 uM after 1 hr by DCFH-DA dye-based fluorometric analysis in presence of P2Y1R antagonist MRS2179; assay type: functional, cell-based
Outline: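 Ntera-2 cells (DMEM, seeded 24 h) were preincubated 20 min with 40 µM P2Y1 antagonist MRS2179. They were then loaded with DCFH-DA and treated with compound at 0.01–25 µM, with oxidation started by FeSO4 (final 0.16 µM). DCF fluorescence 485/530 nm, 1 h at 37 °C. Three independent experiments in triplicate.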

[8] = Half life of the compound in RPMI-1640 medium at 37 degC by HPLC analysis; assay type: ADME
Outline: (§1)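 Nucleotides were incubated in human blood serum or RPMI-1640 at 37 °C for 0.5–24 h. Hydrolysis was followed by the change in HPLC peak integration of each analogue over time, and half-life was derived from this.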

[9] = Half life in human serum at 37 degC by HPLC analysis; assay type: ADME, cell-free
Outline: as §1

[10] = target: T2, Ectonucleotide pyrophosphatase/phosphodiesterase family member 1 (Homo sapiens, UniProt P22413); experiment: (§2) Drug metabolism assessed as human eNPP1-mediated compound hydrolysis at 4 mM after 2 hrs by reverse-phase HPLC analysis relative to ATP; assay type: ADME; conditions: 2 h, 4000 µM
T2 sequence (P22413 whole entry): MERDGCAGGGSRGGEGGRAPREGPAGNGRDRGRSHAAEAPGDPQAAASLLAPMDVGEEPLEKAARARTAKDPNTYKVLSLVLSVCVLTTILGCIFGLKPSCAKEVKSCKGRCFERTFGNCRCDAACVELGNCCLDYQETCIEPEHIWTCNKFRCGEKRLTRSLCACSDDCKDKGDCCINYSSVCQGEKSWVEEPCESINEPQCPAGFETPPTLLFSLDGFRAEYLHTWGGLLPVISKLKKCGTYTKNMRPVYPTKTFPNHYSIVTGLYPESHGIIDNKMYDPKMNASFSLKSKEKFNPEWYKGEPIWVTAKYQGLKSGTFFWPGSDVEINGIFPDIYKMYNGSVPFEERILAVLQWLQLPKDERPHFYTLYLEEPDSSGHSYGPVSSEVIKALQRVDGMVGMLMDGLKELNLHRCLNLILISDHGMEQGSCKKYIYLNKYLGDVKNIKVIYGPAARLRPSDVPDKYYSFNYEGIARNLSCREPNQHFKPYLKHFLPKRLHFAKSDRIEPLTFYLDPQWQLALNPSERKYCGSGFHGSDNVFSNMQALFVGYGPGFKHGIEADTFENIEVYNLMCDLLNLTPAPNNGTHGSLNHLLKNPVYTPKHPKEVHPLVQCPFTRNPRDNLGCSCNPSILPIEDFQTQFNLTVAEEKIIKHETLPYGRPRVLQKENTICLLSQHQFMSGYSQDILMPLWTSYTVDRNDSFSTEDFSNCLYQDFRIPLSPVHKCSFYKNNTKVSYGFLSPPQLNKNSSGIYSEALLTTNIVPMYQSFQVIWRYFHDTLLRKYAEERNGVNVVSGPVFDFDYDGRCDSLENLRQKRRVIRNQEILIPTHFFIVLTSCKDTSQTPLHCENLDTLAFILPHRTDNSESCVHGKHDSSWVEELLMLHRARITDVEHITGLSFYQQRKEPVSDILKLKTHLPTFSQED
Outline: (§3)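 Human eNPP1 extract (19 µg) was preincubated 3 min at 37 °C in 1 mM CaCl2, 200 mM NaCl, 10 mM KCl, 100 mM Tris pH 8.5, then reaction started with compound (4 mM stock). Stopped after 2 h with ice-cold 1 M perchloric acid, neutralised with KOH, and analysed by RP-HPLC (90% 100 mM TEAA pH 7/10% CH3CN). Degradation from the monophosphate peak after subtracting the acid-only control.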

[11] = Neuroprotective activity against Fe2+-induced oxidative damage in rat primary cortical neurons assessed as cell viability after 24 hrs by MTT assay; assay type: functional, cell-based; conditions: Cerebral cortex neuron
Outline: (§4)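 Rat (1-day-old) cortical neurons were grown serum-free in DMEM/F12 with B-27 on poly-ornithine, treated with Ara-C and cultured 5 d. Cells were pretreated with nucleotide (0.01–25 µM), then exposed to FeSO4 3 µM final for 24 h. MTT 1 mg/mL was added for 2 h at 37 °C, formazan dissolved in DMSO, A550 read. Viability given as % of vehicle control; three independent experiments in triplicate.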

[12] = target: T3, eNPP1 (ectonucleotide pyrophosphatase/phosphodiesterase family member 1) (Homo sapiens, UniProt P22413); experiment: as §2; assay type: ADME; conditions: human eNPP1 enzyme, read-out: Drug metabolism
T3 sequence (P22413 whole entry): T2 sequence (P22413 whole entry)
Outline: as §3

[13] = Antioxidant activity in human NTERA2 cells assessed as inhibition of Fe2+-induced reactive oxygen species formation at 0.2 uM after 1 hr by DCFH-DA dye-based fluorometric analysis relative to control; assay type: functional; conditions: NTERA2, 1 h
[14] = Metal chelating activity assessed as inhibition of Fe2+-ferrozine complex formation at 80 uM after 10 mins relative to control; assay type: physicochemical
Outline: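 FeSO4 (final 10 µM) was mixed with ferrozine (final 20 µM) and nucleotide (final 25–200 µM) in water and agitated 10 min at room temperature. Fe(II)-ferrozine complex absorbance at 562 nm, measured with versus without compound. Mean of three experiments.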

Cerebral cortex neuron [15] = experiment: Neuroprotective activity against Fe2+-induced oxidative damage in rat primary cortical neurons assessed as cell viability at 0.01 to 25 uM after 24 hrs by MTT assay; assay type: functional, cell-based
Outline: as §4

Chain of P2Y purinoceptor 1 (P47900 whole entry): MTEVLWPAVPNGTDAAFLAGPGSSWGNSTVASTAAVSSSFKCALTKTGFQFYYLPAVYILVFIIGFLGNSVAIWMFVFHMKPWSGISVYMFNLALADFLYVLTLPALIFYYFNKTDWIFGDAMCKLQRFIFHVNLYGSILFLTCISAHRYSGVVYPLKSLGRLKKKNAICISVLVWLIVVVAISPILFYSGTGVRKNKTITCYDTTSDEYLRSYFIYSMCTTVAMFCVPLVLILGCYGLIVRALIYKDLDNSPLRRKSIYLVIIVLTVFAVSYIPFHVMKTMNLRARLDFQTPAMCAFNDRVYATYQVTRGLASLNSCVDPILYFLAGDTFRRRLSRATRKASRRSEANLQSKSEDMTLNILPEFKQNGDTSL

SMILES	EC50 (P2Y purinoceptor 1) [nM]	EC50 (P2Y purinoceptor 11) [nM]	IC50 [2] [µM]	IC50 [3] [µM]	IC50 (PC-12 [5]) [µM]	further results
Nc1nc(Cl)nc2c1ncn2[C@@H]1O[C@H](COP(=O)(S)OP(=O)(O)O)[C@@H](O)[C@H]1O (stereo in doubt; 8B)	1500	500	12	39	–	IC50 (PC-12 [1]): 110 nM
O=C(O)CC(O)(CC(=O)O)C(=O)O [CITRIC ACID]	–	–	–	–	–	IC50 [4]: 300 µM
Nc1nc(Cl)nc2c1ncn2[C@@H]1O[C@H](COP(=O)(S)OP(=O)(O)O)[C@@H](O)[C@H]1O (stereo in doubt; 8A)	30	1400	11	36	0.2	–
Nc1nc(Cl)nc2c1ncn2[C@@H]1O[C@H](COP(=O)(O)OP(=O)(O)S)[C@@H](O)[C@H]1O (stereo not given in full)	90	1000	13	21	5	–
CSc1nc(N)c2ncn([C@@H]3O[C@H](COP(=O)(S)OP(=O)(O)O)[C@@H](O)[C@H]3O)c2n1 (stereo in doubt; 7A) [listing 1 of 2 here]	–	–	–	–	–	Activity (Cerebral cortex neuron [6]): Active; inhibition (PC-12 [7]): inactive; inhibition (NTERA2): inactive
Cc1c(C)c2c(c(C)c1O)CCC(C)(C(=O)O)O2 (stereo not given) [TROLOX]	–	–	18	–	–	IC50 [4]: 150 µM
O=C(O)CN(CCN(CC(=O)O)CC(=O)O)CC(=O)O [EDETIC ACID]	–	–	–	54	–	–
Nc1ncnc2c1ncn2[C@@H]1O[C@H](COP(=O)(S)OP(=O)(O)O)[C@@H](O)[C@H]1O (stereo in doubt; 6A)	80	4500	20	31	38	half-life [8]: 870 min; half-life [9]: 870 min
CSc1nc(N)c2ncn([C@@H]3O[C@H](COP(=O)(S)OP(=O)(O)O)[C@@H](O)[C@H]3O)c2n1 (stereo in doubt; 7B) [listing 1 of 2 here]	17	1000	12	38	–	IC50 (PC-12 [1]): 600 nM; Drug metabolism [10]: 23.7%
Nc1nc(Cl)nc2c1ncn2[C@@H]1O[C@H](COP(=O)(S)OP(=O)(O)OP(=O)(O)O)[C@@H](O)[C@H]1O (stereo in doubt; 9B)	880	1100	24	27	–	IC50 (PC-12 [1]): 100000 nM
Nc1ncnc2c1ncn2[C@@H]1O[C@H](COP(=O)(O)OP(=O)(O)OP(=O)(O)O)[C@@H](O)[C@H]1O [ADENOSINE TRIPHOSPHATE]	–	–	60	–	–	–
O=C(O)CN(CCN(CC(=O)O)CC(=O)O)CCN(CC(=O)O)CC(=O)O [PENTETIC ACID]	–	–	–	–	–	IC50 [4]: 90 µM
Nc1nc(Cl)nc2c1ncn2[C@@H]1O[C@H](COP(=O)(S)OP(=O)(O)OP(=O)(O)O)[C@@H](O)[C@H]1O (stereo in doubt; 9A)	730	9100	25	37	106	–
Nc1ncnc2c1ncn2[C@@H]1O[C@H](COP(=O)(S)OP(=O)(O)O)[C@@H](O)[C@H]1O (stereo in doubt; 6B)	130	8700	22	36	–	IC50 (PC-12 [1]): 39000 nM
CSc1nc(N)c2ncn([C@@H]3O[C@H](COP(=O)(S)OP(=O)(O)O)[C@@H](O)[C@H]3O)c2n1 (stereo in doubt; 7A) [listing 2 of 2 here]	2.6	3200	12.5	37	–	EC50 [11]: 40 nM; IC50 (PC-12 [1]): 80 nM; half-life [8]: 900 min; metabolised at 2 h, 4000 µM [12]: 36.6%; half-life [9]: 900 min; inhibition at 0.2 µM [13]: 50%; inhibition (INH) [14]: 50%
CSc1nc(N)c2ncn([C@@H]3O[C@H](COP(=O)(O)OP(=O)(O)S)[C@@H](O)[C@H]3O)c2n1 (stereo not given in full)	37	900	15	21	12	–
Nc1ncnc2c1ncn2[C@@H]1O[C@H](COP(=O)(O)OP(=O)(O)S)[C@@H](O)[C@H]1O (stereo not given in full)	1270	32700	15	19	20	IC50 [4]: 85 µM
CSc1nc(N)c2ncn([C@@H]3O[C@H](COP(=O)(S)OP(=O)(O)O)[C@@H](O)[C@H]3O)c2n1 (stereo in doubt; 7B) [listing 2 of 2 here]	–	–	–	–	–	Activity (Cerebral cortex neuron [15]): Active
